# According to ChEMBL document CHEMBL1125731, “2,3-Dihydrobenzofuran analogues of hallucinogenic phenethylamines” (J Med Chem, 1991):
# Assays:
# Rattus norvegicus [1] = experiment: Percent of animals selecting drug liver was determined at a dose of 4.07 intraperitoneally. ( No. of animals disrupted:0); assay type: functional
# Method in brief: (§1)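 Male Sprague-Dawley rats (~200 g) were kept at ~80% free-feeding weight and trained on FR-50 to discriminate LSD tartrate (0.08 mg/kg ip) from saline. Test drug was given ip in saline 30 min before a session lasting until 50 responses or 5 min, unreinforced. Rats failing to make 50 responses were scored disrupted. At least eight rats were tested per dose.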
# Rattus norvegicus [2] = experiment: Percent of animals selecting drug liver was determined at a dose of 40.70 intraperitoneally. (No. of animals disrupted:4); assay type: functional; method in brief: as §1
# Rattus norvegicus [3] = experiment: Percent of animals selecting drug liver was determined at a dose of 8.14 intraperitoneally. (No. of animals disrupted:1); assay type: functional; method in brief: as §1
# Rattus norvegicus [4] = experiment: Percent of animals selecting drug liver was determined at a dose of 32.56 intraperitoneally. (No. of animals disrupted:1); assay type: functional; method in brief: as §1
# Rattus norvegicus [5] = experiment: Percent of animals selecting drug liver was determined at a dose of 16.28 intraperitoneally. (No. of animals disrupted:1); assay type: functional; method in brief: as §1
# [6] = Hill coefficient as determined.
# Method in brief: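 Rat prefrontal cortex homogenate incubated in triplicate with 0.25 nM [125I]-(R)-DOI (2000 Ci/mmol) and varying displacer concentrations, 37 °C for 15 min. The radioligand K_D was 1.34 nM. Binding curves were fitted by computer analysis. Protein was measured by Bradford.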
# Rattus norvegicus [7] = experiment: Percent of animals selecting drug liver was determined at a dose of 10.19 intraperitoneally. (No. of animals disrupted:0); assay type: functional; method in brief: as §1
# Rattus norvegicus [8] = experiment: Percent of animals selecting drug liver was determined at a dose of 12.16 intraperitoneally. (No. of animals disrupted:1); assay type: functional; method in brief: as §1
# [9] = target: Serotonin 2 (5-HT2) receptor (Rattus norvegicus, UniProt P30994+P08909+P14842); experiment: Compound was evaluated for its ability to displace 0.25 nM [125I](R)-DOI from binding sites in rat frontal cortex.; assay type: tissue-based
# Rattus norvegicus [10] = experiment: Percent of animals selecting drug liver was determined at a dose of 8.16 intraperitoneally. (No. of animals disrupted:0); assay type: functional; method in brief: as §1
# Rattus norvegicus [11] = experiment: Percent of animals selecting drug liver was determined at a dose of 2.03 intraperitoneally. (No. of animals disrupted:0); assay type: functional; method in brief: as §1
# Rattus norvegicus [12] = experiment: Percent of animals selecting drug liver was determined at a dose of 0.51 intraperitoneally. (No. of animals disrupted:0); assay type: functional; method in brief: as §1
# Rattus norvegicus [13] = experiment: Percent of animals selecting drug liver was determined at a dose of 2.03 intraperitoneally. (No. of animals disrupted:2); assay type: functional; method in brief: as §1
# Rattus norvegicus [14] = experiment: Percent of animals selecting drug liver was determined at a dose of 1.01 intraperitoneally. (No. of animals disrupted:0); assay type: functional; method in brief: as §1
# Rattus norvegicus [15] = experiment: Percent of animals selecting drug liver was determined at a dose of 0.25 intraperitoneally. (No. of animals disrupted:0); assay type: functional; method in brief: as §1
# Rattus norvegicus [16] = experiment: Percent of animals selecting drug liver was determined at a dose of 1.02 intraperitoneally. (No. of animals disrupted:0); assay type: functional; method in brief: as §1
# Rattus norvegicus [17] = experiment: Percent of animals selecting drug liver was determined at a dose of 2.03 intraperitoneally. (No. of animals disrupted:1); assay type: functional; method in brief: as §1
structure (smiles),measurement,setting,value
COc1ccc(OC)c(CC(C)N)c1 (stereo not given),SDL,Rattus norvegicus [1],38%
same,SDL,Rattus norvegicus [2],63%
same,SDL,Rattus norvegicus [3],38%
same,SDL,Rattus norvegicus [4],63%
same,SDL,Rattus norvegicus [5],50%
same,Hill coefficient,[6],0.92
COc1ccc2c(c1CC(C)N)CCO2 (stereo not given),SDL,Rattus norvegicus [7],63%
same,SDL,Rattus norvegicus [8],88%
same,Ki,[9],146 nM
same,SDL,Rattus norvegicus [10],50%
same,SDL,Rattus norvegicus [11],25%
same,Hill coefficient,[6],0.93
COc1cc(Br)c2c(c1CC(C)N)CCO2 (stereo not given),SDL,Rattus norvegicus [12],38%
same,Ki,[9],3.1 nM
same,SDL,Rattus norvegicus [13],88%
same,SDL,Rattus norvegicus [14],75%
same,SDL,Rattus norvegicus [15],25%
same,Hill coefficient,[6],1.06
COc1cc2c(cc1CC(C)N)OCC2 (stereo not given),Ki,[9],388 nM
same,Hill coefficient,[6],0.91
COc1cc(CC(C)N)c(OC)cc1Br (stereo not given) [BROLAMFETAMINE],Hill coefficient,[6],1.09
COc1cc(CC(C)N)c(OC)cc1C (stereo not given) [DOM],SDL,Rattus norvegicus [12],13%
same,SDL,Rattus norvegicus [16],75%
same,SDL,Rattus norvegicus [17],88%
same,Hill coefficient,[6],0.89
